≈ marks a conversion by molar mass, not a printed value.
What was measured:
NDEA-induced HCC [1] = experiment: NDEA-induced HCC model: body weight, liver weight, tumor incidence; type: in vivo, Wistar albino rats
Summary of the method: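 NDEA-induced HCC in male Wistar albino rats (six weeks old, 80–120 g, n=8/group): 100 mg/kg i.p. weekly for 6 weeks. Then free or PLGA-nanoparticle test compound was given at 50 or 100 mg/kg orally, or 5-FU 10 mg/kg i.p., for 15 days; controls got 0.25% CMC 2 mL/kg. Body weight was taken on the first and last days as % gain. Livers were weighed; nodule number and % incidence were counted.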

NDEA-induced HCC [2] = experiment: NDEA-induced HCC model: oxidative stress parameters in liver tissue; type: in vivo, Wistar albino rats
Summary of the method: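 Rats were male Wistar albino (80–120 g, n=8/group) given NDEA 100 mg/kg i.p. weekly for 6 weeks. They then received free or PLGA-nanoparticle test compound at 50 or 100 mg/kg orally, or 5-FU 10 mg/kg i.p., for 15 days. Livers were excised, rinsed in ice-cold saline and stored at −80°C. CAT, SOD, GSH, protein carbonyl and TBARS were assayed in liver tissue.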

caspase-3 and -8 genes = experiment: NDEA-induced HCC model: qRT-PCR of caspase-3 and -8 mRNA in liver tissue; type: in vivo, Wistar albino rats; conditions: NDEA rats, 50 and 100 mg/kg orally for 15 days
NDEA-induced HCC [3] = experiment: NDEA-induced HCC model: catabolic by-products; type: in vivo, Wistar albino rats; conditions: NDEA rats; 50 and 100 mg/kg orally for 15 days
[4] = In vivo oral pharmacokinetic study, plasma HPLC; parameters: species or system albino Wistar rats
Summary of the method: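 Albino Wistar rats received free or PLGA-nanoparticle test compound orally at 100 mg/kg. […] was mixed 1:1 with ACN, vortexed, spun, dried at 40°C and reconstituted in ACN. Assay was RP-C18 HPLC (ACN:H2O 9:1, 1 mL/min, 40°C, 230 nm); calibrants 0.01–50.0 µg/mL.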

caspase-3 and -8 = experiment: NDEA-induced HCC model: ELISA of caspase-3 and -8 in liver; type: in vivo, Wistar albino rats; conditions: NDEA rats; 50 and 100 mg/kg orally for 15 days
HepG2 cells = experiment: Sulforhodamine B; type: cell-based; conditions: Homo sapiens, HepG2, 48 h
[5] = test system: IL-2, IL-6, IL-10 and IL-1β; type: in vivo, Wistar albino rats; conditions: NDEA rats, ELISA; 50 and 100 mg/kg orally for 15 days
Summary of the method: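 Male Wistar albino rats (six weeks old, 80–120 g, n=8/group) got NDEA 100 mg/kg i.p. weekly for 6 weeks. Free or PLGA-nanoparticle test compound followed at 50 or 100 mg/kg orally for 15 days (5-FU 10 mg/kg i.p.; vehicle 0.25% CMC). Excised livers were rinsed in ice-cold saline and kept at −80°C. Hepatic IL-2, IL-6, IL-10 and IL-1β were measured by kit ELISA; mean ± SD.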

NDEA-induced HCC [6] = experiment: NDEA-induced HCC model: histopathology; type: in vivo, Wistar albino rats; conditions: NDEA rats; 50 and 100 mg/kg orally for 15 days
[7] = NDEA + 5-FU 10 mg/kg i.p. for 15 days
[8] = albino Wistar, rat, po, 100 mg/kg
[9] = oral 100 mg/kg, albino Wistar rats
[10] = NDEA + 50 mg/kg orally for 15 days
[11] = NDEA + 100 mg/kg orally for 15 days

## O=c1[nH]cc(F)c(=O)[nH]1 [Batch 5-FU, 5-fluorouracil, reference compound]
NDEA-induced HCC [1]; [7]
  Final day body weight: 125.00 ± 3.15 g
  Liver weight: 10.43 ± 1.71 g
  Tumor incidence no: 6.00±0.83
  Weight variation: 10.00 ± 1.26 g
NDEA-induced HCC [2]; [7]
  CAT: 8.41±0.68 nM of H2O2/min/µg of protein
  GSH: 5.04±0.61 mM/mg of protein
  ProC: 0.69±0.03 µM/µg of protein
  SOD: 0.24±0.09 U/µg of protein
  TBARS: 0.09±0.01 nM of MDA/mg of protein

## C=C(C)[C@@H]1CC[C@]2(C(=O)O)CC[C@]3(C)[C@H](CC[C@@H]4[C@@]5(C)CC[C@H](O)C(C)(C)[C@@H]5CC[C@]43C)[C@@H]12 [B, Betulinic acid]
caspase-3 and -8 genes
  Caspase-3 and -8 gene expression, qRT-PCR (in words): significantly elevated (p<0.001) the reduced levels of caspase-3 and -8
NDEA-induced HCC [3]
  Catabolic pigments bilirubin and biliverdin in liver tissue (in words): significant (p<0.001) normalization
[4]; [8]
  AUC: 134 µg·h/mL
  AUC(0-inf): 134 ± 35.7 µg·h/mL
  Cmax: 10300 ± 450 ng/mL
  MRT: 12.9 ± 1.35 h
  Tmax: 4 h
  half-life: 10.7 h
[4]; [9]
  AUMC: 1,724.12 µg·h^2/mL
  CL: 0.007 h
NDEA-induced HCC [1]; [10]
  Final day body weight: 132.00 ± 4.25 g
  Liver weight: 12.78 ± 0.73 g
  Tumor incidence no: 19.00±0.97
  Weight variation: 11.00 ± 1.82 g
NDEA-induced HCC [1]; [11]
  Final day body weight: 130.00 ± 2.12 g
  Liver weight: 12.03 ± 1.25 g
  Tumor incidence no: 14.00±1.01
  Weight variation: 12.00 ± 2.93 g
caspase-3 and -8
  Caspase-3 and -8 levels in liver, ELISA (in words): ability to elevate the reduced levels of caspase-3 and -8
NDEA-induced HCC [2]; [10]
  CAT: 5.75±0.27 nM of H2O2/min/µg of protein
  GSH: 3.25±0.65 mM/mg of protein
  ProC: 0.91±0.02 µM/µg of protein
  SOD: 0.19±0.07 U/µg of protein
  TBARS: 0.13±0.05 nM of MDA/mg of protein
NDEA-induced HCC [2]; [11]
  CAT: 6.81±0.73 nM of H2O2/min/µg of protein
  GSH: 3.50±0.32 mM/mg of protein
  ProC: 0.76±0.02 µM/µg of protein
  SOD: 0.21±0.05 U/µg of protein
  TBARS: 0.11±0.04 nM of MDA/mg of protein
HepG2 cells
  GI50: 10 µg/mL (≈ 21.9 µM)
[5]
  Inflammatory cytokines IL-2, IL-6, IL-10, IL-1β (in words): decreased to a certain extent
NDEA-induced HCC [6]
  Histological changes in liver tissue, H&E (in words): marked improvement in gross microscopic appearance of hepatic tissue
